# Screens from PubChem.
# A selection: hits, their analogues and other compounds. The true share with any hit is near 3%.
# S1P1 ag-PAM = agonists and agonism potentiators of human S1P1 receptor; S1P1 CRE-bla cells, forskolin, beta-lactamase FRET, potentiator mode; S1P1 agonist co-added at EC20, 2 nM; 100% = saturating reference agonist, 0% = basal; activation, % at 9.5 µM; 0.57% of 56,000 active; AID 449;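 active = activation above a cutoff set at the mean activation of all tested compounds plus 3 SD, cut at about 54% in these data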;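 note: forskolin at 4 µM as EC80 and the EC20 agonist is SEW2871; 100% = SEW2871 at its EC100 plus forskolin at EC80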
# HTR1A agonist = agonists of human 5-HT1a serotonin receptor; activation, % at 10 µM; CHO 5-HT1a Ga15 NFAT-bla reporter, FRET ratio; 0% basal, 100% maximal reference agonist; P08908; AID 567; 0.56% of 65,000 active;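 active = activation above the screen-wide mean activation plus 3 SD, cut at about 19% in these data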;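 note: 0% = DMSO wells and 100% = 5-CT at EC100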
# HTR1E agonist = agonists of human 5-HT1E serotonin receptor; P28566; CHO 5-HT1E Ga15 NFAT-bla reporter, FRET; 0% DMSO wells, 100% control agonist wells; 0.69% of 65,000 active; activation, % at 6 µM;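 active = activation above a set limit, the screen-wide mean activation plus 3 SD, cut at about 8.5% in these data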;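 note: 100% = positive control agonist at 1 µM giving full maximal response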
# Target sequence (P28566 whole entry, looked up): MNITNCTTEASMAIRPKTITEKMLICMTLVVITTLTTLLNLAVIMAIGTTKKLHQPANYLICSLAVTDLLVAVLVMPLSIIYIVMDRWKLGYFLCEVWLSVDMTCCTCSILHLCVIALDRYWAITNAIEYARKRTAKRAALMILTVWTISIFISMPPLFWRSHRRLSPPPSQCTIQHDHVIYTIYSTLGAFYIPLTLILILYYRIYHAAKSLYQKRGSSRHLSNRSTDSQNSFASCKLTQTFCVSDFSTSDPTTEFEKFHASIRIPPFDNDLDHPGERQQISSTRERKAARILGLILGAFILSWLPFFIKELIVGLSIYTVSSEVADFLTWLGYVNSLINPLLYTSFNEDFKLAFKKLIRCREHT
# 5HT1E antag = antagonists of human 5-HT1E serotonin receptor; P28566; CHO 5-HT1E Ga15 NFAT-bla reporter, FRET, antagonist; inhibition, % at 6 µM; 0.99% of 65,000 active; AID 571;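 active = inhibition above a set limit, the mean inhibition across every tested compound plus 3 SD, cut at about 29% in these data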;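 note: signal is the 460 over 535 nm emission ratio of beta-lactamase substrate; 0% = agonist plus DMSO wells and 100% = wells without agonist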
# 5HT1a antag = blocks the human serotonin 5-HT1a receptor; inhibition, % at 10 µM; AID 612; CHO 5-HT1a Ga15 NFAT-bla reporter, antagonist mode; 0.68% of 62,000 active;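 active = inhibition above the mean of all tested compounds plus 3 SD, cut at about 43% in these data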;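 note: receptor stimulated by 5-CT agonist at 100 nM near EC80; beta-lactamase reporter measured by ratiometric fluorescence of a cleavable substrate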
# S1P3 ag = activates the human S1P3 receptor; Q99500; S1P3 NFAT-BLA reporter cells, agonism, FRET ratio; relative to 1 µM S1P, basal subtracted; activation, % at 4.5 µM; 0.1% of 60,000 active;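 active = activation above the screen-wide mean plus 3 SD, cut at about 4.5% in these data, passing the limit was not always enough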
#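 Benchmarks: high control 1 µM S1P / System: stable CHO line with human S1P3, Gα16, NFAT-BLA reporter / Dosing: single compound concentration, 4.5 µM final / Timing: 4 h compound at 37 °C, 2 h substrate at RT / Measured by: FRET β-lactamase substrate fluorescence, excitation 405 nm, 460/535 nm emission ratio, background-subtracted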
# The depositor's hits bear a star; x = not tested or not shown.
SMILES,S1P1 ag-PAM,HTR1A agonist,HTR1E agonist,5HT1E antag,5HT1a antag,S1P3 ag
COc1cc(OC)c(OC)cc1CNC1CCCCCC1,-9.3,33.0*,-0.3,18.1,7.6,-1.5
Cc1ccc(CCN2CC(C(=O)NCCCN3CCOCC3)CC2=O)cc1 (configuration not stated),-8.8,-3.9,-0.9,8.3,8.5,-1.1
Cn1c(SCC(=O)OCC(=O)c2ccccc2)nnc1-c1cccs1,x,-1.3,-0.5,0.7,1.1,0.0
COc1ccccc1N1CCN(CC(=O)c2ccc3ccn(C(C)=O)c3c2)CC1,16.4,7.8,29.9*,8.2,14.6,-0.8
O=S(=O)(Nc1nc(CN2CCOCC2)nc2sc3c(c12)CCCC3)c1cc(F)ccc1F,-0.5,0.8,0.2,-9.0,-1.7,1.2
CC1(C)CC(=O)C2=C(C1)NC(=O)CC2c1ccc(N(CCC#N)CCC#N)cc1 (configuration not stated),-0.7,-4.9,0.1,-8.0,-3.1,-1.2
CC(C)=CCSc1nnc([C@@H](NC(=O)OC(C)(C)C)C(C)C)o1,-7.4,0.3,-0.8,7.5,0.7,0.7
Cc1ccc(NC(=O)c2cc(-c3ccco3)on2)cc1C,72.4*,-4.3,0.4,-4.0,8.2,-1.0
CCC(C(=O)Nc1cnccn1)c1ccccc1 (configuration not stated),-2.4,-2.5,17.8*,-4.2,-2.7,-0.1
CCN(CC)CCCCOc1ccccc1OC,-17.2,0.3,10.3*,-5.6,-12.9,-0.7
Cn1c(Cn2c(=O)sc3ccccc32)nnc1SCC(=O)NCc1ccc(F)cc1,-5.7,40.2*,0.2,-23.5,-11.4,0.4
COc1ccc(-c2nc(CS(=O)CC(=O)NCc3ccco3)c(C)o2)cc1OC (configuration not stated),-1.4,0.2,0.0,29.2*,6.2,0.2
N#CC1=C(SCc2ccccc2)NC(=O)CC1c1ccco1 (configuration not stated),3.7,-0.8,-0.5,6.5,-5.1,-0.6
CS(=O)(=O)c1nc(-c2cccs2)cc(C(F)(F)F)n1,x,-13.0,2.2,106.0*,110.5*,x
N#C/C(=C/c1ccc(N2CCCCCC2)o1)c1ccc(F)cc1,128.7,-4.9,-0.1,89.7*,87.3*,-2.2
Cc1nc(CSc2nnc3scc(-c4ccc(Cl)cc4)n23)cs1,x,-0.3,-1.3,21.2,7.1,x
CCOC(=O)c1ccccc1NC(=O)Cn1cnc2c(oc3ccccc32)c1=O,x,-1.8,1.1,0.9,11.9,x
COc1ccccc1CCNC(=O)C1CCCO1 (configuration not stated),3.8,-0.7,-0.1,6.6,0.0,-0.3
Clc1ccc(Cn2ncc3c(N4CCCCC4)ncnc32)cc1,-2.7,3.7,-1.3,33.8*,8.6,-1.0
CCOC(=O)Cc1csc(SCc2nc3ccccc3c(=O)[nH]2)n1,-8.3,5.3,-0.3,13.0,10.7,-0.6
CSc1cccc(NC(=O)COc2ccccc2)c1,x,-2.4,0.3,-2.0,-11.0,0.3
O=C1CSC(c2ccccc2F)N1CCN1CCCCC1 (configuration not stated),-23.0,-1.1,1.4,2.9,8.1,-0.4
CC(C)n1c(N2CCN(CC(=O)Nc3ccc4c(c3)OCCO4)CC2)nc2ccccc21,-18.4,-2.0,-0.3,-2.8,-7.8,-0.4
COc1ccc(-c2nc(-c3ccccc3OC)no2)cc1OC,83.0*,-0.5,0.3,8.1,13.2,-0.2
COCCn1c(C)cc(C(=O)CSc2nnc(-c3cccnc3)n2-c2ccccc2F)c1C,98.0*,0.4,0.6,-4.9,-4.2,-0.3
SMILES,S1P1 ag-PAM,HTR1A agonist,HTR1E agonist,5HT1E antag,5HT1a antag,S1P3 ag
COc1cc(-c2nn3c(-c4cccnc4)nnc3s2)cc(OC)c1OC,-8.1,-1.4,-0.3,18.9,x,-0.2
CCn1c(N2CCN(CC(=O)Nc3cccc(C)c3C)CC2)nc2ccccc21,2.6,-0.8,2.7,-9.3,-2.5,-0.2
C=CCS/C(=N\n1cnc2ccccc2c1=O)N1CCCCC1,1.7,99.0*,0.3,1.7,1.1,-0.8
CC(CCc1ccccc1)NC(=O)CSc1nc(N)cc(N)n1 (configuration not stated),9.2,0.5,57.8*,-4.9,3.0,-0.1
CCC(C)NC(=O)CCNS(=O)(=O)c1ccc(Br)cc1 (configuration not stated),x,0.4,-0.9,-5.7,-3.0,x
CCCc1cc(C(=O)N(C2CCCCC2)C2CCCCC2)no1,13.1,-2.3,0.1,3.4,3.1,58.0*
Cc1cc(C)nc(-n2nc(C)c(Sc3ccc(F)cc3)c2N)n1,-74.5,10.8,-0.3,-1.1,-12.0,60.1*
NC(=O)c1cc2ccc(O)cc2oc1=Nc1ccccc1,-277.0,98.5*,49.9*,-48.5,-321.5,6.1
CCS(=O)(=O)N1CCN(c2cccc(C)c2C)CC1,-13.6,1.5,0.2,-12.2,-22.1,0.5
CCc1nc(C)c(C#N)c2cc(OC)c(OC)cc12,-60.4,2.6,0.1,43.7*,12.4,-0.5
Oc1c(C(c2cccc(F)c2)N2CCN(Cc3ccccc3)CC2)sc2ncnn12 (configuration not stated),7.1,2.4,0.3,3.1,-2.4,-0.7
CCOC(=O)Nc1ccc2c(c1)N(C(=O)CCN1CCOCC1)c1ccccc1S2=O (configuration not stated),31.5,-3.5,-0.8,17.8,51.9*,0.0
COC(=O)c1cccc(NC(=O)CSc2nnc(C)n2Cc2ccccc2)c1,-11.3,-4.2,1.4,3.1,0.3,-0.1
O=C1CCCC(O)=C1C=Nc1ccc(O)cc1,-9.8,-1.1,-1.2,15.4,43.4*,-2.7
OCc1cn(-c2ccccc2)nc1-c1ccc(-c2nn(-c3ccccc3)cc2CO)cc1,x,0.6,-0.1,9.0,6.6,x
COc1ccc(Cl)cc1Nc1nc(N2CCCC2)nc(N2CCCC2)n1,3.2,-2.7,-0.3,-4.1,3.9,-2.0
CCc1c(C)nc2ncnn2c1NCCc1ccc(OC)cc1,54.9*,0.1,-0.4,19.7,8.9,-1.3
O=C(Nc1cccc(Cl)c1)N1CCN(c2ncccn2)CC1,-0.6,-2.3,-1.6,-5.5,-7.3,-0.3
COC(=O)Cc1c[nH]c2ccc(OCC(O)CNC(C)C)cc12 (configuration not stated),-9.2,-1.8,-1.5,4.4,0.2,-1.4
